Data taken from paper PMC9076653 (RSC Advances, 2019).
Values joined by “and” are separate entries in the source; they are usually repeats but may differ in a detail not shown here. Equal values may be shown once.

Tests used:
[1] = system: MDA-MB-231; test: MTT cell growth inhibition assay, MDA-MB-231; assay type: cell-based; details: Homo sapiens, MDA-MB-231, 72 h, read-out: IC50 MDA-MB-231
Outline: (§1)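 MTT assay. Seeding per well was 3 × 10^3 for cancer cells, 4 × 10^3 for HUVEC and 8 × 10^3 for HL7702. Test compound was added after adherence and incubated 72 h. MTT (5 mg mL−1 stock) was added for a further 4 h at 37 °C, formazan was dissolved in DMSO, and absorbance was read at 570 nm. Inhibition was calculated relative to controls, and IC50 is the concentration giving 50% growth inhibition.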

[2] = system: Hsp90 client proteins (Her2, AKT, CDK4) and Hsp70 in MDA-MB 231 cells; test: Western blot assay of Hsp90 inhibition in cellular system; assay type: cell-based, human; details: 0.5 μM
Outline: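 MDA-MB 231 cells were treated with or without test compound over different time courses. Cells were lysed in ice-cold Tris-HCl (pH 7.4) buffer with Triton, EDTA/EGTA, phosphatase and protease inhibitors, then boiled 10 min in SDS loading buffer. Proteins were separated by 8–12% SDS-PAGE and transferred to PVDF. Membranes were blocked in 5% BSA in PBS-Tween for 1 h, incubated with primary antibodies overnight at 4 °C, and detected with peroxidase-conjugated anti-rabbit or anti-mouse secondary antibodies and ECL.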

[3] = system: HepG2; test: MTT cell growth inhibition assay, HepG2; assay type: cell-based; details: Homo sapiens, HepG2, 72 h, read-out: IC50 HepG2
Outline: as §1

[4] = system: BGC-823; test: MTT cell growth inhibition assay, BGC-823; assay type: cell-based; details: Homo sapiens, BGC-823, 72 h, read-out: IC50 BGC-823
Outline: as §1

[5] = system: SW480; test: MTT cell growth inhibition assay, SW480; assay type: cell-based; details: Homo sapiens, SW480, 72 h, read-out: IC50 SW480
Outline: as §1

[6] = system: A431; test: MTT cell growth inhibition assay, A431; assay type: cell-based; details: Homo sapiens, A-431, 72 h, read-out: IC50 A431
Outline: as §1

[7] = system: A549; test: MTT cell growth inhibition assay, A549; assay type: cell-based; details: Homo sapiens, A549, 72 h, read-out: IC50 A549
Outline: as §1

[8] = system: HeLa; test: MTT cell growth inhibition assay, HeLa; assay type: cell-based; details: Homo sapiens, 72 h, read-out: IC50 HeLa
Outline: as §1

[9] = system: HL7702; test: MTT cell growth inhibition assay, HL7702; assay type: cell-based; details: Homo sapiens, L02, 72 h, read-out: IC50 HL7702
Outline: as §1

[10] = In vivo hepatotoxicity assay; design: species or system Kunming mice; details: mice
Outline: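 Female Kunming mice (4–6 weeks) were randomised into three groups of three: vehicle control, or test compound or parent ansamycin at 10 mg kg−1. They were injected once daily for three consecutive days. Serum AST and ALT were then measured with spectrophotometric kits and reported in U L−1.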

[11] = system: HUVEC; test: MTT cell growth inhibition assay, HUVEC; assay type: cell-based; details: Homo sapiens, 72 h, read-out: IC50 HUVEC
Outline: as §1

[12] = system: MDA-MB-231 xenograft; test: In vivo antitumor assay, MDA-MB-231 xenograft model; design: species or system nude mice; details: 10 mg kg^−1 via caudal vein every three days, 15 days
Outline: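 Female athymic nude mice (6–7 weeks) first received 5 × 10^6 logarithmic-phase MDA-MB-231 cells s.c. in physiological saline. After two weeks, tumour fragments were implanted into the right flank. At a mean tumour volume of 100 mm3, mice were randomised (6 per group) and dosed 10 mg kg−1 via the tail vein every three days for 15 days. Vehicle was 5% glucose with 1% DMSO and 2% lecithin; a reference Hsp90 inhibitor served as positive control. Calipers were used every three days, with V = length × width²/2. TGI came from final tumour weights, and T/C from mean RTV (Vt/V0). Student's two-tailed t test was used, P < 0.05.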

[13] = 10 mg kg^−1, injected once a day for three days, blood serum

With `COC1=C2C[C@@H](C)C[C@H](OC)[C@H](O)[C@@H](C)/C=C(\C)[C@H](OC(N)=O)[C@@H](OC)/C=C\C=C(/C)C(=O)NC(=CC1=O)C2=O` [GA, Geldanamycin] the IC50 [1] was 0.059 ± 0.013 µM, the “levels of Hsp70” value [2] was “markedly increased” and the IC50 [3] was 0.045 ± 0.007 µM. The IC50 [4] was 0.04 ± 0.008 µM, the IC50 [5] was 0.298 ± 0.034 µM and the IC50 [6] was 0.045 ± 0.006 µM. It also gave an IC50 [7] of 0.091 ± 0.007 µM, an IC50 [8] of 0.731 ± 0.053 µM and an IC50 [9] of 0.133 ± 0.02 µM. The ALT [10, 13] was 273.0 ± 25.3 U L^−1, the AST [10, 13] was 317.2 ± 39.1 U L^−1 and the “AST and ALT levels versus vehicle control group” value ([10]; 10 mg kg^−1, three days) was “significantly higher”. For the same molecule, the IC50 [11] was 0.018 ± 0.003 µM.
For `C=CCNC1=C2C[C@@H](C)C[C@H](OC)[C@H](O)[C@@H](C)/C=C(\C)[C@H](OC(N)=O)[C@@H](OC)/C=C\C=C(/C)C(=O)NC(=CC1=O)C2=O` [Compound 17-AAG, 17-allylamino-17-demethoxygeldanamycin], the IC50 [1] was 0.324 ± 0.076 µM, the T/C ([12]; relative tumor volume) was 41.9% and 41.9 ± 11.3% and the TGI ([12]; tumor weight) was 55.1% and 55.1 ± 5.5%. The “levels of Hsp70” value [2] was “markedly increased”, the IC50 [3] was 0.082 ± 0.016 µM and the IC50 [4] was 0.725 ± 0.099 µM. The IC50 [5] was 0.614 ± 0.085 µM, the IC50 [6] was 0.072 ± 0.004 µM and the IC50 [7] was 0.087 ± 0.006 µM. The IC50 [8] was 0.112 ± 0.018 µM, the IC50 [9] was 0.105 ± 0.007 µM and the IC50 [11] was 0.271 ± 0.038 µM.
